# Compounds with a hit are over-represented: about 2.2% of the library has one in this group of screens.
# CCR6 antag = CCR6 (human) receptor antagonism | CHO-K1 CCR6 PathHunter beta-arrestin, luminescence, CCL20-stimulated | inhibition, % at 20 µM | hit rate 0.49% among 340,000 | AID 493098;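 active = compounds whose inhibition of the agonist-driven luminescence signal at 20 µM reaches about 50%, limit read from the data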;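 also: cells stimulated with CCL20 at 14 nM final; plate controls were DMSO with CCL20 for no effect and DMSO without agonist for full effect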
# CXCR6 inh = CXCR6 (human) receptor inhibition; AID 602244; CHO-K1 PathHunter CXCR6 beta-arrestin, luminescence; inhibition, % at 20 µM; hit rate 0.36% among 360,000; O00574; in the data active = inhibition above about 34%, passing the limit was not always enough;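 also: antagonist mode with CXCL16 agonist at 10 nM final; 0% = 10 nM CXCL16 with DMSO and 100% = unstimulated wells without agonist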
# EBI2 block = antagonists of human EBI2 receptor; EBI2 beta-arrestin recruitment, luminescence, 7a,25-OHC stimulated; inhibition, % at 5 µM; hit rate 0.81% among 360,000; in the data active = inhibition above about 38%;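 also: enzyme fragment complementation signal reports receptor beta-arrestin coupling in cells; 0% = agonist plus DMSO wells and 100% = wells without agonist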
# Target sequence (P32249 whole entry, looked up, the tested form may be a part): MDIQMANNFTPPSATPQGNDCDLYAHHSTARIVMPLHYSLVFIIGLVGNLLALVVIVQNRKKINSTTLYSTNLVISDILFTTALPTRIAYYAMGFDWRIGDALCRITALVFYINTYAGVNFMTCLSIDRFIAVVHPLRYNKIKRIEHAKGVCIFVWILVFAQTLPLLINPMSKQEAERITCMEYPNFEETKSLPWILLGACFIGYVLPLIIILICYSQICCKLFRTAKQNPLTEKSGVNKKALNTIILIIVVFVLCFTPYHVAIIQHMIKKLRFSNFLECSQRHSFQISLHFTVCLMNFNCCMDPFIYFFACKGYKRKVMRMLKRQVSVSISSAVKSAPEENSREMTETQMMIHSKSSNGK
# APJ ag = activates the human apelin receptor APJ. P35414. activation, % at 20 µM. hit rate 0.11% among 330,000. CHO-K1 APJ PathHunter beta-arrestin, luminescence; 0% DMSO wells, 100% apelin. AID 2520;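 active = activation more than six SD over the plate average, tested at 20 µM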;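 also: 0% = DMSO alone and 100% = apelin-13 at 10 nM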
#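 Assay system: engineered CHO-K1 APJ arrestin reporter cells; Amount: 1000 CHO-K1 reporter cells seeded per well; Dosing: one dose, 20 µM compound, 1% DMSO; Times: compound stimulation 90 min at 25 °C, detection 60 min; Measured by: luminescent beta-gal fragment complementation, chemiluminescent substrate; Read-out: APJ–arrestin association signal; Controls: DMSO vs Apelin-13 10 nM.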
# APJ antagonist = antagonists of human APJ apelin receptor; P35414; CHO-K1 APJ beta-arrestin complementation, luminescence; inhibition, % at 20 µM; hit rate 0.32% among 330,000; AID 2521;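 active = inhibition above about 40% at 20 µM, limit read from the data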;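 also: cells challenged with 10 nM apelin-13 agonist together with compound; plate controls were apelin-13 plus DMSO wells for no effect and DMSO wells lacking apelin-13 for full effect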
# HTR2A ag = activates the mouse 5-HT2A serotonin receptor; CHO-K1 mHTR2A beta-arrestin complementation, luminescence; percent of 30 µM serotonin response; hit rate 0.66% among 360,000; activation, % at 7.6 µM;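 active = activation above a run cutoff, the mean activation of all tested compounds plus 3 SD, cut at about 14% in these data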;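 also: 0% = plate median of compound wells and 100% = 30 µM serotonin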
# * = called active by the depositor; · = no result given.
SMILES,CCR6 antag,CXCR6 inh,EBI2 block,APJ ag,APJ antagonist,HTR2A ag
COc1ccc(NS(=O)(=O)c2cc([N+](=O)[O-])ccc2N/N=C/c2c(C)[nH]c3ccccc23)cc1,58*,35,30,·,·,1
Cc1ccc(-c2cc(-c3ccccc3)c(C#N)c(N)n2)o1,78*,1,-5,-6,0,4
CN1CCCCCC1=Nc1ccc([N+](=O)[O-])cc1,5,0,-12,0,-2,-1
COc1cccc(/C=N/NC(=O)c2ccc(OCc3cccc(Br)c3)cc2)c1,-9,-2,24,3,-8,-1
O=C(Cn1cc([N+](=O)[O-])cn1)N1CCc2ccccc21,7,7,-5,-2,-2,16*
O=c1ccc2cccc([N+](=O)[O-])c2[nH]1,·,-11,-9,·,·,1
Cc1ccc(-c2oc3ccccc3c(=O)c2O)cc1,43,52*,6,-6,-12,2
Oc1ccc(CN2CCc3ccccc3C2)c2cccnc12,44,27,67*,-6,21,-7
CCC(c1nnnn1-c1c(C)cccc1C)N1CCCN(Cc2ccc(F)cc2)CC1 (centres undefined),·,-11,13,·,·,-5
COC(=O)[C@@H]1C[C@@]2(O)[C@H](O)[C@H](O)[C@H](O)C[C@H]2N1CC1CC1,12,-8,-5,5,16,8
Cc1nn(C(=O)c2nn(C)cc2[N+](=O)[O-])c(C)c1Br,7,-6,-5,-2,-2,30*
C=C(CC[C@@H](O)C(C)(C)O)[C@H]1CC[C@]2(C)[C@@H]1CCC1[C@@]3(C)CC[C@H](O)C(C)(C)C3CC[C@]12C (some centres undefined),69*,-6,-5,-2,-8,0
CC1(C(=O)NS(=O)(=O)C2CC2)CCCN(C(=O)c2c(F)cccc2F)C1 (centres undefined),·,8,7,·,·,-3
O=C(Nc1ccc(F)cc1)N1CCN(c2nc3ccccc3s2)CC1,8,-11,6,6,-15,23*
Cc1cc2oc(C(=O)Nc3c(C)n(C)n(-c4ccccc4)c3=O)c(C)c2cc1C,4,-4,-1,-3,9,1
CS(=O)(=O)/C(C#N)=C/c1cccn1S(=O)(=O)c1cccc2ccccc12,·,4,3,·,·,4
N=c1n(Cc2ccc(Cl)cc2)c2ccccc2n1CC(O)COc1ccccc1 (centres undefined),-3,-21,-4,15*,-6,-1
C#Cc1ccc([C@H]2C=C(C(=O)N3CCN(Cc4ccccc4)CC3)O[C@@H](OCC)[C@@H]2CCCO)cc1,13,10,56*,-4,0,-1
COc1ccc(S(=O)(=O)N2CCCCC2c2cc(C(=O)NCc3ccccc3)no2)cc1 (centres undefined),·,-1,5,·,·,2
COc1ccccc1N=Nc1ccc(O)c2ncccc12,54*,33,2,-2,4,-20
Cc1nc(NNC(=O)c2ccc([N+](=O)[O-])cc2)cc(-c2ccccc2)n1,58*,29,2,0,-9,-3
CCOc1cc(C(=O)CSc2nnc(CNc3ccc(Cl)cc3)o2)ccc1NC(=O)CC,5,-8,56*,2,4,1
Cc1ccc(C)c(N2CCN(C(=O)c3cc4ccccn4n3)CC2)c1,8,4,58*,1,5,-4
CC(O)CNc1nc2ccccc2n1-c1ncnc2sc3c(c12)CCC3 (centres undefined),10,-16,13,-1,20,18*
O=[N+]([O-])c1cc2c(cc1C=Nc1ccccc1)OCO2,2,-2,3,2,-19,15*
SMILES,CCR6 antag,CXCR6 inh,EBI2 block,APJ ag,APJ antagonist,HTR2A ag
CCCCCC(=O)N1C[C@H](O)[C@@H](n2cc(C3CC3)nn2)C[C@@H]1c1ccc(C)cc1,·,-2,10,·,·,2
O=C(c1ccc2c(c1)OCO2)N1CCN(c2ccc(C(F)(F)F)cn2)CC1,11,-4,-7,-2,-6,2
O=C(NCc1cccnc1)c1cc(C2CCCCN2C(=O)c2ccccc2)on1 (centres undefined),·,1,-1,·,·,3
Cc1ccc(-c2csc(N/N=C/c3ccco3)n2)cc1,-13,-8,-10,5,0,2
c1cc2c(cc1C1CCCCC1)c1c3n2CCCNC3CCC1 (centres undefined),71*,4,-17,0,-4,4
COc1cc(/C=N/NC(=S)NC2CC3CC2C2C=CCC32)ccc1O (centres undefined),6,14,45*,5,5,-9
COc1ccc(-n2nc3c(N4CCC(C(=O)NCc5ccccc5C)CC4)nnc(C)c3c2C)cc1,51*,12,19,-1,13,-2
CCNC(=O)C1CCCN(C(=O)c2cccc(OC(F)(F)F)c2)CC1 (centres undefined),·,9,0,·,·,4
COc1ccc(C(=O)/C=C/C(=O)N(CC(=O)NC2CCCCC2)Cc2cccs2)c(O)c1,92*,72*,25,-3,37,-10
CC1(C(=O)Nc2ccc3c(c2)OCCO3)CSCC(=O)N1Cc1ccco1 (centres undefined),·,·,-7,·,·,4
Cc1cc(C)c(NC(=O)COC(=O)c2cccc3c2C(=O)c2ccccc2C3=O)c(C)c1,15,-1,15,6,-11,5
CCCCNC(=O)c1nc(-c2cccnc2OC)oc1-c1ccc(Cl)cc1,·,·,31,·,·,-5
CCN(CC)c1ccc(Nc2nc(N3CCOCC3)c3ccccc3n2)cc1,-1,1,45*,6,-24,-5
CCOC(=O)c1ccc(Nc2ncnc3c2cnn3C)cc1,0,-5,-6,5,-7,2
CC(C)(C)c1ccc(OCC(O)CN2CCN(c3ccccn3)CC2)cc1 (centres undefined),15,-2,-13,-1,-21,6
Cc1ccc(C(=O)NCC(=O)N(C)Cc2cccc(F)c2)s1,2,-3,9,2,-13,4
CCOC(=O)N1CCN(C(=O)c2ccc(Cn3c(=S)[nH]c4cc(OCC)c(OCC)cc4c3=O)cc2)CC1,-29,-8,-34,27*,-4,2
CCCOCc1ccc(O)c2ncccc12,7,13,46*,-2,-16,-4
CC1(C)CCCN(C(=O)c2ccc3c(c2NCCO)C(=O)c2ccccc2C3=O)C1,22,0,38*,-1,-12,-3
CN(C)S(=O)(=O)c1cccc(-c2nnc(-c3ccccc3)o2)c1,9,5,50*,1,17,0
CC1=NN(C(=O)c2ccccc2)C(O)(c2ccc(Br)cc2)C1 (centres undefined),55*,34,14,-5,24,2
Cc1ccc(-n2c(CNc3ccc(F)cc3)nnc2SCC(=O)O)cc1,3,-3,9,-1,14,0
